We go through 6 molecules from ChEMBL document CHEMBL4257507, “Evaluation of A-ring fused pyridine d-modified androstane derivatives for antiproliferative and aldo-keto reductase 1C3 inhibitory activity” (Medchemcomm, 2018).

The test system of data set [1] is MCF7. The data set is described as follows: Antiproliferative activity against human MCF7 cells after 48 hrs by MTT assay. It counts as functional, cell-based. As to conditions: MCF7, 48 h; call rule not given here. In a few lines:
(§1)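 Cells grown in DMEM with 10% FCS and antibiotics at 37 °C, 5% CO2. Only viable cells from passages 3–10 were used. Seeded at 5000 cells/well and left overnight, then exposed 48 h to five concentrations from 10–8 to 10–4 M. MTT was added, formazan dissolved in acidified 2-propanol and read at 540/690 nm. Two independent experiments, each in quadruplicate. IC50 by median effect analysis.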

Data set [2] relates to MDA-MB-231. The experiment in a line: Antiproliferative activity against human MDA-MB-231 cells after 48 hrs by MTT assay. It counts as functional, cell-based. As to conditions: MDA-MB-231, 48 h. Summed up: as §1
The test system of another data set is PC-3. The data set is described as follows: Antiproliferative activity against human PC3 cells after 48 hrs by MTT assay. It counts as functional, cell-based. As to conditions: PC-3, 48 h. In a few lines:
as §1
Background: Formazan colour is commonly taken as a measure of viable cells.

The test system of data set [3] is HeLa. The experiment in a line: Antiproliferative activity against human HeLa cells after 48 hrs by MTT assay. Type of data set: functional, cell-based. In a few lines:
as §1

The subject of data set [4] is HT-29. The experiment in a line: Antiproliferative activity against human HT-29 cells after 48 hrs by MTT assay. It counts as functional, cell-based. As to conditions: HT-29, 48 h. Summed up:
as §1

Data set [5] relates to A549. The data set is described as follows: Antiproliferative activity against human A549 cells after 48 hrs by MTT assay. Type of data set: functional, cell-based. As to conditions: A549, 48 h. Summed up: as §1
The subject of data set [6] is MRC5. The experiment in a line: Antiproliferative activity against human MRC5 cells after 48 hrs by MTT assay. Type of data set: cell-based. As to conditions: MRC5, 48 h. In a few lines: as §1
The target in a further data set is T1, Estrogen receptor (Homo sapiens, UniProt P03372).
T1 sequence (P03372 whole entry): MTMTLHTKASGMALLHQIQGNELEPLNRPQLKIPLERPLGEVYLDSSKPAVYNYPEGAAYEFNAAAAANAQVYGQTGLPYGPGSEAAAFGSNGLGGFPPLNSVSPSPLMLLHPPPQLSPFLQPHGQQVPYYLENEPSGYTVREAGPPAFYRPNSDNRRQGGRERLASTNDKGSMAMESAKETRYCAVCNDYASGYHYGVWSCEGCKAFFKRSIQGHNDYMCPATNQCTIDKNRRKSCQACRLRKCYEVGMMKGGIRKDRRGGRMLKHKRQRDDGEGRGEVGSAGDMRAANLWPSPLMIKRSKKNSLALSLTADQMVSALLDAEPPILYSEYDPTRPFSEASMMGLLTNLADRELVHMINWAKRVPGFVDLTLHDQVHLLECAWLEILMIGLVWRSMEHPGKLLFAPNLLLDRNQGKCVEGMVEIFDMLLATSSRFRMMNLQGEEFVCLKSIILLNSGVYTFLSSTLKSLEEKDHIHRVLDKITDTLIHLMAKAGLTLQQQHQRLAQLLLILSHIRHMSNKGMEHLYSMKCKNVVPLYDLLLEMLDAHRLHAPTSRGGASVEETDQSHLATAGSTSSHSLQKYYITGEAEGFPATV
The experiment in a line: Binding affinity to YFP-fused ERalpha LBD (unknown origin) by cell based fluorimetric assay. In a few lines: (§2)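 S. cerevisiae FY250 transformed with ERα, ERβ or AR LBD–EYFP constructs and grown at 28 °C in selection medium with 2% raffinose to OD600 0.4–0.6. Galactose (2% final) induced expression, with ligand added at 10 μM final and 1% DMSO as background. Cells incubated 14 h at 25 °C in the dark, then read at ex 485/em 538 nm and normalized to OD600. Result given as fold fluorescence over DMSO, mean of three probes.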

The next data set deals with Estrogen receptor beta (Homo sapiens, UniProt Q92731). The experiment in a line: Binding affinity to YFP-fused ERbeta LBD (unknown origin) by cell based fluorimetric assay. In a few lines:
as §2

The target in the next data set is T2, Androgen receptor (Homo sapiens, UniProt P10275).
T2 sequence (P10275 whole entry): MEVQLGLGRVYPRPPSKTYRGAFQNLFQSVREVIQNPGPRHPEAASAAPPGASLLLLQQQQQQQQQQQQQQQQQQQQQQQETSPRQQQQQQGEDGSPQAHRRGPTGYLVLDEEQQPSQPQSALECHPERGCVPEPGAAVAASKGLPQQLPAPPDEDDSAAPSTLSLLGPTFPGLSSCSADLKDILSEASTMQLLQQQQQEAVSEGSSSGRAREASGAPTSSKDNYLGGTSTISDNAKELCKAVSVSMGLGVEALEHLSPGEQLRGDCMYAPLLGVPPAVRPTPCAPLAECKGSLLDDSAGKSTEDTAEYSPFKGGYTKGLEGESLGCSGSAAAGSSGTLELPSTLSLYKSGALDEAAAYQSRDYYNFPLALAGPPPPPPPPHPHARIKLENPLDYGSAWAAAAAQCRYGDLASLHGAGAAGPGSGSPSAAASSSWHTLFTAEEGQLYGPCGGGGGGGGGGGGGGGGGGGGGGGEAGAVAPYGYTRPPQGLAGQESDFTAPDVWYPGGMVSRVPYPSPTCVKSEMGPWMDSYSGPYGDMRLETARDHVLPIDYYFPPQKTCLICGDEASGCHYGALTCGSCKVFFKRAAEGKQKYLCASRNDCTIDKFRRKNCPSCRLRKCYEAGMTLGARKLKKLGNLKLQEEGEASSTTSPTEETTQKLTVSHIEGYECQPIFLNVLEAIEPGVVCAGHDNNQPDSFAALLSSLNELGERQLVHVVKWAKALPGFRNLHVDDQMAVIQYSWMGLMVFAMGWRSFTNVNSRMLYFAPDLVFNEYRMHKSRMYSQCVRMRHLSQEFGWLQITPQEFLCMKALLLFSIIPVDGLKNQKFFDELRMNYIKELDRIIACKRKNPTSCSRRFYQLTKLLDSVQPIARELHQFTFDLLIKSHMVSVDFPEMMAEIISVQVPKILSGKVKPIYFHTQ
The data set is described as follows: Binding affinity to YFP-fused AR (unknown origin) by cell based fluorimetric assay. In a few lines: as §2

In data set [7] the test system is HT-29. The experiment in a line: Potency index, ratio of doxorubicin IC50 to compound IC50 for antiproliferative activity against human HT-29 cells. Type of data set: functional.
Data set [8] relates to MCF7. The data set is described as follows: Antiproliferative activity against human MCF7 cells. Type of data set: functional, cell-based. In a few lines:
(§3)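 MTT assay. Cells were grown in DMEM ([…]) with 10% FCS and antibiotics/antimycotic at 37 °C and 5% CO2. Viable cells from passages 3–10 were seeded at 5000 per well and left overnight. They were then exposed for 48 h to five concentrations from 10–8 to 10–4 M. Absorbance was read at 540/690 nm. Two independent experiments were run in quadruplicate, and IC50 was derived by median effect analysis.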

Data set [9] has as its system MDA-MB-231. The experiment in a line: Antiproliferative activity against human MDA-MB-231 cells. Type of data set: functional, cell-based. In a few lines: as §3
The test system of data set [10] is HeLa. The experiment in a line: Antiproliferative activity against human HeLa cells. It counts as functional, cell-based. In a few lines:
as §3

Data set [11] concerns HT-29. The data set is described as follows: Antiproliferative activity against human HT-29 cells. It counts as functional, cell-based. In a few lines:
as §3

Data set [12] deals with A549. The data set is described as follows: Antiproliferative activity against human A549 cells. It counts as functional, cell-based. Summed up:
as §3

For data set [13], the system named is MRC5. The experiment in a line: Antiproliferative activity against human MRC5 cells. Type of data set: cell-based. Summed up: as §3

Sequence of Estrogen receptor beta (Q92731 whole entry, the tested form may be a part): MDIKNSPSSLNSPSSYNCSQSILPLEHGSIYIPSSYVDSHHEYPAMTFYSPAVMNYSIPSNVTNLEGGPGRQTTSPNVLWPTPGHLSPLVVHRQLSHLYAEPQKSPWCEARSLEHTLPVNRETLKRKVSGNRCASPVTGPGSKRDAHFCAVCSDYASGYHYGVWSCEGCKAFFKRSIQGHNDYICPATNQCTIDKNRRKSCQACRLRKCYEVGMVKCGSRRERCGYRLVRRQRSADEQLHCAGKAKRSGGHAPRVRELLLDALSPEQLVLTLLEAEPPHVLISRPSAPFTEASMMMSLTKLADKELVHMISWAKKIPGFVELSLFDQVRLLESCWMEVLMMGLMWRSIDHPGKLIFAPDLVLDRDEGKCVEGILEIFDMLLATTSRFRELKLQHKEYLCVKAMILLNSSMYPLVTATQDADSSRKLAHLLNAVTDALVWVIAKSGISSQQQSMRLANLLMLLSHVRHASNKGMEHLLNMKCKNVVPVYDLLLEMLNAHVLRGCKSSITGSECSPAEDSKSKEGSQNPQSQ

A word on the IC50: it is the concentration that gives 50% inhibition. Low readings indicate greater potency, high ones weaker potency. With `C[C@]12CCc3ncccc3C1=CC[C@@H]1[C@@H]2CC[C@]2(C)/C(=C/c3ccccn3)CC[C@@H]12`, the IC50 with MCF7 [1] is 37.4 µM; with MDA-MB-231 [2], 87.4 µM; with PC-3, 11.5 µM; with HeLa [3], greater than 100 µM; in the data set on HT-29 [4], greater than 100 µM; with A549 [5], 11.9 µM. In the data set on MRC5 [6], this molecule came in with a 50% inhibitory concentration (IC50) greater than 100 µM. Besides, the Activity result on Estrogen receptor, at Estrogen receptor beta and at Androgen receptor was “Not Active” each time.
For `COc1cccc2c1C(=O)c1c(O)c3c(c(O)c1C2=O)C[C@@](O)(C(=O)CO)C[C@@H]3O[C@H]1C[C@H](N)[C@H](O)[C@H](C)O1` [DOXORUBICIN], the IC50 came out at 0.75 µM with MCF7 [1], 0.32 µM in the data set on HT-29 [4] and 7.86 µM in the data set with A549 [5].
`C[C@]12CC[C@H]3[C@@H](CC(=O)[C@H]4c5cccnc5CC[C@@]43C)[C@@H]1CC(=O)OC2`: the IC50 in the data set on MCF7 [1] is greater than 100 µM; with MDA-MB-231 [2], greater than 100 µM; in the data set with PC-3 it was greater than 100 µM; in the data set on HeLa [3], greater than 100 µM; with HT-29 [4], 0.06 µM; with A549 [5], greater than 100 µM. The same molecule yielded a 50% inhibitory concentration (IC50) with MRC5 [6] greater than 100 µM. In addition, the “Ratio IC50” value with HT-29 [7] was 5. Further, the Activity result on Estrogen receptor, at Estrogen receptor beta and at Androgen receptor was “Not Active” each time.
In the case of `C[C@]12CCc3ncccc3C1=CC[C@@H]1[C@@H]2CC[C@@]2(C)[C@H]1CC[C@@]2(O)Cc1ccccn1`, the IC50 was greater than 100 µM with MCF7 [1]; 44.5 µM with MDA-MB-231 [2]; 7.93 µM in the data set with PC-3; greater than 100 µM in the data set on HeLa [3]; 46.1 µM in the data set with HT-29 [4]; greater than 100 µM in the data set on A549 [5]. In the data set on MRC5 [6], this molecule displayed an IC50 greater than 100 µM. The Activity entry at Estrogen receptor, at Estrogen receptor beta and at Androgen receptor was “Not Active” throughout.
With `C[C@]12CCC(=O)C(O)=C1CC[C@@H]1[C@@H]2CC[C@]2(C)C(=O)CC[C@@H]12` [FORMESTANE], the concentration for half-maximal inhibition (IC50) in the data set on MCF7 [1], in the data set on HT-29 [4], in the data set with A549 [5] and in the data set on MRC5 [6] was greater than 100 µM in each case.
As for `C[C@]12CCC(=O)C=C1CC[C@@H]1[C@@H]2CC[C@]2(C)/C(=C/c3ccccn3)CC[C@@H]12`, the IC50 in the data set with MCF7 [8], in the data set on MDA-MB-231 [9], with HeLa [10], in the data set on HT-29 [11], with A549 [12] and in the data set with MRC5 [13] was greater than 100 µM in each case. Moreover, the Activity result on Estrogen receptor, on Estrogen receptor beta and at Androgen receptor was “Not Active” in each case.
